# Reference: ChEMBL document CHEMBL1155230, “Synthesis, biological evaluation, and structure-activity relationships for 5-[(E)-2-arylethenyl]-3-isoxazolecarboxylic acid alkyl ester derivatives as valuable antitubercular chemotypes” (J Med Chem, 2009)
# How the values were obtained:
# [1] = test system: Mycobacterium tuberculosis; assay: Antimycobacterial activity against Mycobacterium tuberculosis H37Rv replicating form by alamar blue assay; assay type: functional
# Method in brief: (§1)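 M. tuberculosis H37Rv (ATCC 27294) was tested, in replicating form by MABA and in nonreplicating form by LORA, following published procedures. The value is the MIC, reported as the average of three individual determinations.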
# [2] = test system: Mycobacterium tuberculosis; assay: Antimycobacterial activity against non replicating persistent form of Mycobacterium tuberculosis H37Rv after 10 days by low oxygen recovery assay; assay type: functional; conditions: 240 h; method in brief: as §1
# [3] = test system: Vero; assay: Cytotoxicity against african green monkey Vero cells after 72 hrs; assay type: cell-based; conditions: Chlorocebus sabaeus
# [4] = test system: Mycolicibacterium smegmatis; assay: Antimicrobial activity against Mycobacterium smegmatis; assay type: functional
# [5] = test system: Escherichia coli; assay: Antimicrobial activity against Escherichia coli; assay type: functional
# [6] = test system: Candida albicans; assay: Antimicrobial activity against Candida albicans; assay type: functional
# [7] = test system: Staphylococcus aureus; assay: Antimicrobial activity against Staphylococcus aureus; assay type: functional
SMILES,MIC90 [1] [µM],MIC90 [2] [µM],IC50 [3] [µM],MIC [4] [µM],MIC [5] [µM],MIC [6] [µM],MIC [7] [µM]
CCOC(=O)c1cc(COc2cc(C(F)(F)F)nc3c(C(F)(F)F)cccc23)on1,0.9,12.2,–,–,–,–,–
CCOC(=O)c1cc(/C=C/c2ccc(C(F)(F)F)cc2)on1,3.9,6.8,–,–,–,–,–
CCOC(=O)c1cc(/C=C/c2ccccc2C(F)(F)F)on1,3.9,12.1,–,–,–,–,–
CCOC(=O)c1cc(/C=C/c2ccco2)on1,7.9,50.2,> 128,–,–,–,–
CCOC(=O)c1cc(CCc2cc(O)cc(O)c2)on1,> 128,> 128,–,–,–,–,–
CCOC(=O)c1cc(/C=C\c2cccc(OC)n2)on1,27.5,45.9,–,–,–,–,–
CCOC(=O)c1cc(/C=C/c2c(Cl)ccc(C)c2F)on1,3.5,7,> 128,–,–,–,–
CCOC(=O)c1cc(/C=C/c2ccccc2CC)on1,0.98,2,> 128,–,–,–,–
CCCCOC(=O)c1cc(/C=C/c2ccc(OC)nc2)on1,2,6.7,–,–,–,–,–
CCOC(=O)c1cc(/C=C/c2ccnc3ccccc23)on1,0.2,2.6,–,–,–,–,–
CCOC(=O)c1cc(/C=C/c2ccc(C)c3ccccc23)on1,17.3,3.6,> 128,–,–,–,–
CCOC(=O)c1cc(/C=C/c2ccc(N3CCN(C)CC3)cc2)on1,15.2,37.4,–,–,–,–,–
CCOC(=O)c1cc(/C=C/c2ccc(F)cc2F)on1,5.3,13.8,> 128,–,–,–,–
CCOC(=O)c1cc(/C=C/c2cc(Cl)cc(Cl)c2)on1,5.4,5.9,> 128,–,–,–,–
O=C(O)c1cc(/C=C/c2cccc(C(F)(F)F)c2)on1,> 128,> 128,–,–,–,–,–
CCOC(=O)c1cc(/C=C/c2ccccc2)on1,11.7,18,–,–,–,–,–
CCCCOC(=O)c1cc(/C=C/c2ccnc3ccc(OC)cc23)on1,1.1,1.8,> 128,–,–,–,–
CCOC(=O)c1cc(/C=C/c2cc(OCc3ccccc3)cc(OCc3ccccc3)c2)on1,6.3,4.7,> 128,–,–,–,–
CCOC(=O)c1cc(/C=C/c2ccsc2)on1,1.6,26.9,> 128,–,–,–,–
O=C(O)c1cc(/C=C/c2cccc3ccccc23)on1,> 128,> 128,–,–,–,–,–
CCCCCCCCOC(=O)c1cc(/C=C/c2c(Cl)cncc2Cl)on1,10.9,9.2,> 128,–,–,–,–
CCCCCCC(C)OC(=O)c1cc(/C=C/c2c(Cl)cncc2Cl)on1 (stereo not given),8.3,24.2,> 128,–,–,–,–
CCOC(=O)c1cc(/C=C/c2cccc(OC)c2)on1,3.7,8.8,> 128,–,–,–,–
CCOC(=O)c1cc(/C=C/c2cc(F)cc(F)c2)on1,3.7,8.9,> 128,–,–,–,–
CCOC(=O)c1cc(/C=C/c2ccccc2SC)on1,0.96,7.8,> 128,–,–,–,–
CCOC(=O)c1cc(/C=C/c2cccc(N)c2)on1,7.5,20.7,> 128,–,–,–,–

SMILES,MIC90 [1] [µM],MIC90 [2] [µM],IC50 [3] [µM],MIC [4] [µM],MIC [5] [µM],MIC [6] [µM],MIC [7] [µM]
CCOC(=O)c1cc(/C=C/c2cccc(C(C)C)c2)on1,3.1,8.3,> 128,–,–,–,–
CCOC(=O)c1cc(/C=C/c2cc(OC)cc(OC)c2)on1,2,3.6,> 128,–,–,–,–
CCOC(=O)c1cc(/C=C/c2ccc(OC)nc2)on1,1.4,86.6,> 128,–,–,–,–
CCOC(=O)c1cc(/C=C/c2cccc(Cl)c2)on1,2.3,6.7,> 128,–,–,–,–
CCOC(=O)c1cc(/C=C\c2cc(F)cc(F)c2)on1,29.2,12.3,> 128,–,–,–,–
CCC(CC)OC(=O)c1cc(/C=C/c2c(Cl)cncc2Cl)on1,7.9,8.9,> 128,–,–,–,–
CCOC(=O)c1cc(/C=C/c2cccc(C(F)(F)F)c2)on1,0.73,21.1,> 128,> 100,> 100,> 100,> 100
CCOC(=O)c1cc(/C=C/c2cccc(C)c2)on1,6.5,7.4,> 128,–,–,–,–
CCOC(=O)c1cc(/C=C/c2cccc3ccccc23)on1,1.6,4,> 128,–,–,–,–
Clc1cncc(Cl)c1/C=C/c1ccno1,> 128,> 128,–,–,–,–,–
CCOC(=O)c1cc(/C=C/c2c(Cl)cccc2Cl)on1,2.5,3.5,–,–,–,–,–
CCOC(=O)c1cc(CCc2cccc(C(F)(F)F)c2)on1,14.2,15.6,–,–,–,–,–
CCOC(=O)c1cc(/C=C/c2ccc(OC)cc2F)on1,3.8,10.7,–,–,–,–,–
CCOC(=O)c1cc(/C=C/c2cccc(O)c2)on1,7.8,28.7,> 128,–,–,–,–
O=C(OCCCC1CCCC1)c1cc(/C=C/c2c(Cl)cncc2Cl)on1,7.3,9.3,–,–,–,–,–
CCOC(=O)c1cc(/C=C/c2cccc(OC)n2)on1,3.8,16,–,–,–,–,–
CCOC(=O)c1cc(/C=C\c2cccc([N+](=O)[O-])c2)on1,5.4,10.9,> 128,–,–,–,–
CCOC(=O)c1cc(/C=C/c2c(Cl)cncc2Cl)on1,0.59,5.1,> 128,94.4,> 100,> 100,> 100
CCCCOC(=O)c1cc(/C=C/c2cccc(OC)c2)on1,1.8,7.6,–,–,–,–,–
CCOC(=O)c1cc(/C=C/c2ccnc3ccc(OC)cc23)on1,0.4,1.1,–,–,–,–,–
CCOC(=O)c1cc(/C=C/c2cccc([N+](=O)[O-])c2)on1,1.2,5.1,> 128,–,–,–,–
CCOC(=O)c1cc(/C=C/c2ccncc2)on1,15.5,52.4,> 128,–,–,–,–
NNC(=O)c1ccncc1 [ISONIAZID],0.84,> 128,128,–,–,–,–
COc1c(N2C[C@@H]3CCCN[C@@H]3C2)c(F)cc2c(=O)c(C(=O)O)cn(C3CC3)c12 [MOXIFLOXACIN],0.46,> 128,–,–,–,–,–
CO[C@H]1/C=C/O[C@@]2(C)Oc3c(C)c(O)c4c(O)c(c(/C=N/N5CCN(C)CC5)c(O)c4c3C2=O)NC(=O)/C(C)=C\C=C\[C@H](C)[C@H](O)[C@@H](C)[C@@H](O)[C@@H](C)[C@H](OC(C)=O)[C@@H]1C [RIFAMPIN],0.1,1.9,–,–,–,–,–
